These results are taken from ChEMBL document CHEMBL1129660, “Studies on 6-aminoquinolones: synthesis and antibacterial evaluation of 6-amino-8-methylquinolones” (J Med Chem, 1996).

A short description of assay [1]: Geometric mean of antibacterial activity (Gram -ve bacteria) of the compound. It is filed as functional. The method, boiled down:
(§1)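 Geometric means calculated from agar-dilution MICs (µg/mL), taken separately across the five Gram-positive and the eight Gram-negative panel strains.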

In assay [2] the test system is Staphylococcus epidermidis. Briefly: Antibacterial activity tested against Staphylococcus epidermidis CPHL A2. In kind it is functional. Summed up: (§2)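 MICs (µg/mL) determined by conventional agar dilution against a panel of eight Gram-negative and five Gram-positive reference strains.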
The next assay has as its system Bacteria. In words: Geometric mean of antibacterial activity (Gram +ve bacteria) of the compound. In kind it is functional. Summed up:
as §1

In assay [3] the test system is Staphylococcus aureus. In words: Antibacterial activity against Staphylococcus aureus MPR 5. In kind it is functional. The method, boiled down:
as §2

For assay [4], the system named is Staphylococcus aureus. Briefly: Antibacterial activity against Staphylococcus aureus ATCC 6538. In kind it is functional. The method, boiled down:
as §2

A further assay relates to Enterobacter cloacae. In words: Antibacterial activity tested against Enterobacter cloacae OMNFI 174. It is filed as functional.
The next assay relates to Klebsiella pneumoniae. Briefly: Antibacterial activity tested against Klebsiella pneumoniae (Klebsiella pneumoniae) ATCC 10031. In kind it is functional. The method, boiled down:
as §2

The subject of assay [5] is Enterococcus faecium. Briefly: Antibacterial activity tested against Enterococcus faecium; Range is 1-2 ug/mL. It is filed as functional.
The next assay concerns Providencia stuartii. In words: Antibacterial activity tested against Providencia stuartii CNUR 5. In kind it is functional. The method, boiled down: as §2
The test system of assay [6] is Staphylococcus aureus. Briefly: Antibacterial activity tested against Staphylococcus aureus; Range is 0.016-0.13 ug/mL. It is filed as functional.
A further assay concerns Pseudomonas aeruginosa. In words: Antibacterial activity tested against P. ae (Pseudomonas aeruginosa) ATCC 9027. It is filed as functional. Summed up:
as §2

Assay [7] concerns Staphylococcus aureus. In words: Antibacterial activity tested against Staphylococcus aureus Methicillin-and Ciprofloxacin resistants; Range is 2-4 ug/mL. In kind it is functional.
The test system of a further assay is Shigella. Briefly: Antibacterial activity tested against Shigella enteritidis. It is filed as functional. The method, boiled down: as §2
The test system of another assay is Proteus vulgaris. Briefly: Antibacterial activity tested against Proteus vulgaris CNUR 5. It is filed as functional. Summed up: as §2
For assay [8], the system named is Escherichia coli. In words: Antibacterial activity tested against Escherichia coli ISF 432. In kind it is functional. The method, boiled down:
as §2

Assay [9] deals with Enterococcus faecalis. Briefly: Antibacterial activity tested against Enterococcus faecalis; Range is 0.13-0.5 ug/mL. It is filed as functional.
Assay [10] deals with Escherichia coli. In words: Antibacterial activity tested against Escherichia coli ATCC 8739. It is filed as functional. Summed up: as §2
For assay [11], the system named is Staphylococcus epidermidis. Briefly: Antibacterial activity tested against Staphylococcus epidermidis HCF Berset C. It is filed as functional. Summed up: as §2
Assay [12] deals with Streptococcus pneumoniae. Briefly: Antibacterial activity tested against Streptococcus pneumoniae; Range is 1-2 ug/mL. It is filed as functional.
For assay [13], the system named is Escherichia coli. In words: Inhibitory activity against gyrase supercoiling activity from Escherichia coli. In kind it is functional. The method, boiled down:
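Inhibition of DNA gyrase supercoiling activity, by a previously described protocol with slight modifications. IC50 derived by densitometric quantification of the supercoiled DNA peak in an agarose gel.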

Assay [14] has as its system Enterococcus faecalis. In words: Antibacterial activity tested against Streptococcus faecalis LEP Br. It is filed as functional. The method, boiled down:
as §2

Assay [15] deals with Staphylococcus aureus. Briefly: Antibacterial activity tested against Staphylococcus aureus; Range is 0.06-0.13 ug/mL. In kind it is functional.
Assay [16] concerns Enterococcus faecalis. In words: Antibacterial activity tested against Enterococcus faecalis; Range is 0.25-0.5 ug/mL. In kind it is functional.
Assay [17] has as its system Staphylococcus aureus. In words: Antibacterial activity tested against Staphylococcus aureus Methicillin-and Ciprofloxacin resistants; Range is 4-8 ug/mL. It is filed as functional.
Assay [18] relates to Enterococcus faecium. In words: Antibacterial activity tested against Enterococcus faecium; Range is 0.5-2 ug/mL. It is filed as functional.
Assay [19] deals with Streptococcus pneumoniae. Briefly: Antibacterial activity tested against Streptococcus pneumoniae; Range is 0.5-2 ug/mL. In kind it is functional.
Assay [20] concerns Enterococcus faecium. Briefly: Antibacterial activity tested against Enterococcus faecium; Range is 0.25-4 ug/mL. In kind it is functional.
For assay [21], the system named is Staphylococcus aureus. Briefly: Antibacterial activity tested against Staphylococcus aureus Methicillin-and Ciprofloxacin resistants; Range is 4-32 ug/mL. In kind it is functional.
The test system of assay [22] is Mus musculus. Briefly: Efficacy against Septicemia caused by Staphylococcus aureus in mice by Oral administration. In kind it is functional. The method, boiled down: (§3)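 S. aureus Smith ATCC19636, overnight brain-heart infusion culture diluted in 5% mucin, given i.p. (0.5 mL) to male and female CD-1 mice (18-22 g). Single s.c. or oral dose within 10 min of infection, drug in DMSO/0.5% methocel or as suspension. 3-5 dose groups of six mice; ED50 with 95% limits by Spearman-Kärber from day-7 survival.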

Assay [23] deals with Enterococcus faecalis. Briefly: microbe, parasite or virus in culture.
For assay [24], the system named is Enterococcus faecium. Briefly: microbe, parasite or virus in culture.
Assay [25] deals with Staphylococcus aureus. In words: microbe, parasite or virus in culture.
Assay [26] relates to Mus musculus. In words: Efficacy against Septicemia caused by Staphylococcus aureus in mice by subcutaneous administration. It is filed as functional. To be noted: sc. The method, boiled down:
as §3

The subject of assay [27] is Staphylococcus aureus. In words: microbe, parasite or virus in culture. This is another data set of the same source.

In brackets after ≈: the same amount, converted by molar mass.

With `Cc1c(N2CCCCC2)c(N)cc2c(=O)c(C(=O)O)cn(C3CC3)c12`, the Geometric mean is reported as 0.225 in [1] and 0.123 in the assay on Bacteria. The MIC in assay [2] was 0.125 µg/mL (≈ 0.366 µM); with Staphylococcus aureus [3], 0.06 µg/mL (≈ 0.176 µM); in the assay with Staphylococcus aureus [4], 0.06 µg/mL (≈ 0.176 µM); in the assay on Enterobacter cloacae, 0.25 µg/mL (≈ 0.732 µM); in the assay on Klebsiella pneumoniae it was 0.03 µg/mL (≈ 0.0879 µM); in the assay on Enterococcus faecium [5] it was 1 µg/mL (≈ 2.93 µM). The MIC in the assay with Providencia stuartii stood at 0.5 µg/mL (≈ 1.46 µM); against Staphylococcus aureus [6], 0.016 µg/mL (≈ 0.0469 µM); in the assay with Pseudomonas aeruginosa, 1 µg/mL (≈ 2.93 µM); with Staphylococcus aureus [7] it was 2 µg/mL (≈ 5.86 µM); in the assay on Shigella it was 0.25 µg/mL (≈ 0.732 µM); in the assay on Proteus vulgaris it was 8 µg/mL (≈ 23.4 µM). Also, the MIC with Escherichia coli [8] was determined as 0.03 µg/mL (≈ 0.0879 µM); in the assay with Enterococcus faecalis [9], 0.5 µg/mL (≈ 1.46 µM); with Escherichia coli [10] it was 0.03 µg/mL (≈ 0.0879 µM); in [11] it was 0.125 µg/mL (≈ 0.366 µM); against Streptococcus pneumoniae [12], 1 µg/mL (≈ 2.93 µM); against Enterococcus faecalis [14], 0.5 µg/mL (≈ 1.46 µM). This compound gave an IC50 in the assay on Escherichia coli [13] of 3.22 µg/mL (≈ 9.43 µM).

Regarding `Cc1c(N2CCOCC2)c(N)cc2c(=O)c(C(=O)O)cn(C3CC3)c12`, the Geometric mean is on record as 0.189 in assay [1] and 0.218 in the assay on Bacteria. Also, the MIC in the assay on Staphylococcus aureus [15] was found to be 0.06 µg/mL (≈ 0.175 µM); in [2] it was 0.25 µg/mL (≈ 0.728 µM); against Staphylococcus aureus [3], 0.125 µg/mL (≈ 0.364 µM); in the assay on Staphylococcus aureus [4], 0.125 µg/mL (≈ 0.364 µM); in the assay with Enterobacter cloacae, 0.125 µg/mL (≈ 0.364 µM); in the assay with Enterococcus faecalis [16], 0.25 µg/mL (≈ 0.728 µM). The MIC with Klebsiella pneumoniae was 0.03 µg/mL (≈ 0.0874 µM); in the assay with Staphylococcus aureus [17], 4 µg/mL (≈ 11.6 µM); with Providencia stuartii, 0.5 µg/mL (≈ 1.46 µM); in the assay on Pseudomonas aeruginosa, 1 µg/mL (≈ 2.91 µM); against Shigella, 0.125 µg/mL (≈ 0.364 µM); against Enterococcus faecium [18], 0.5 µg/mL (≈ 1.46 µM). Moreover, the MIC against Proteus vulgaris came to 8 µg/mL (≈ 23.3 µM); in the assay with Escherichia coli [8], 0.03 µg/mL (≈ 0.0874 µM); against Escherichia coli [10], 0.03 µg/mL (≈ 0.0874 µM); in assay [11] it was 0.125 µg/mL (≈ 0.364 µM); against Streptococcus pneumoniae [12], 1 µg/mL (≈ 2.91 µM); against Enterococcus faecalis [14], 1 µg/mL (≈ 2.91 µM). Also, the IC50 with Escherichia coli [13] amounted to 5.64 µg/mL (≈ 16.4 µM).

Consider `Cc1c(N2CCC(O)CC2)c(N)cc2c(=O)c(C(=O)O)cn(C3CC3)c12`, for which the Geometric mean is on record as 0.495 in assay [1] and 0.106 with Bacteria. Further, the MIC in the assay with Staphylococcus aureus [15] stood at 0.06 µg/mL (≈ 0.168 µM); in assay [2], 0.06 µg/mL (≈ 0.168 µM); in the assay with Staphylococcus aureus [3] it was 0.125 µg/mL (≈ 0.35 µM); against Staphylococcus aureus [4], 0.06 µg/mL (≈ 0.168 µM); with Enterobacter cloacae it was 0.5 µg/mL (≈ 1.4 µM); in the assay on Enterococcus faecalis [16] it was 0.25 µg/mL (≈ 0.699 µM). The MIC is 0.03 µg/mL (≈ 0.0839 µM) in the assay with Klebsiella pneumoniae; 1 µg/mL (≈ 2.8 µM) against Providencia stuartii; 0.5 µg/mL (≈ 1.4 µM) with Streptococcus pneumoniae [19]; 2 µg/mL (≈ 5.6 µM) in the assay on Pseudomonas aeruginosa; 0.25 µg/mL (≈ 0.699 µM) with Shigella; 16 µg/mL (≈ 44.8 µM) in the assay with Proteus vulgaris. Also, the MIC turned out to be 0.25 µg/mL (≈ 0.699 µM) in the assay on Enterococcus faecium [20]; 0.03 µg/mL (≈ 0.0839 µM) against Escherichia coli [8]; 1 µg/mL (≈ 2.8 µM) in the assay on Escherichia coli [10]; 0.06 µg/mL (≈ 0.168 µM) in assay [11]; 4 µg/mL (≈ 11.2 µM) against Staphylococcus aureus [21]; 0.5 µg/mL (≈ 1.4 µM) in the assay with Enterococcus faecalis [14]. This compound also registered an IC50 with Escherichia coli [13] of 5.74 µg/mL (≈ 16.1 µM).

`O=C(O)c1cn(C2CC2)c2cc(N3CCNCC3)c(F)cc2c1=O` [CIPROFLOXACIN]: the Geometric mean stood at 0.033 in [1] and 0.092 with Bacteria. Besides, the ED50 in the assay with Mus musculus [22] stood at 7 mg/kg; with Mus musculus [26], 0.9 mg/kg. The MIC is 0.06 µg/mL (≈ 0.181 µM) in [2]; 0.06 µg/mL (≈ 0.181 µM) against Staphylococcus aureus [3]; 0.06 µg/mL (≈ 0.181 µM) in the assay with Staphylococcus aureus [4]; 0.06 µg/mL (≈ 0.181 µM) against Providencia stuartii; 0.06 µg/mL (≈ 0.181 µM) in the assay on Pseudomonas aeruginosa; 0.5 µg/mL (≈ 1.51 µM) in the assay on Enterococcus faecalis [23]. The MIC in the assay on Enterococcus faecium [24] worked out at 1 µg/mL (≈ 3.02 µM); in the assay on Staphylococcus aureus [25], 0.13 µg/mL (≈ 0.392 µM); in the assay with Proteus vulgaris it was 0.5 µg/mL (≈ 1.51 µM); in assay [11], 0.06 µg/mL (≈ 0.181 µM); against Enterococcus faecalis [14] it was 0.5 µg/mL (≈ 1.51 µM); against Staphylococcus aureus [27], 4 µg/mL (≈ 12.1 µM).
